Here are results for five molecules from ChEMBL document CHEMBL1140564, “Macrocyclic ureas as potent and selective Chk1 inhibitors: an improved synthesis, kinome profiling, structure-activity relationships, and preliminary pharmacokinetics” (Bioorg Med Chem Lett, 2007).

The nature of series [1]: AUC in mouse plasma at 10 mg/kg. In kind it is ADME, organism-based. Set-up: dose 10 mg/kg. The procedure, abridged: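 CD-1 mice received a single intraperitoneal dose of 10 mg/kg. Plasma drug levels were followed over time, and exposure was expressed as AUC in µmol h/L.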
Series [2] has as its target NUAK family SNF1-like kinase 1 (Homo sapiens, UniProt O60285). As to the kind of experiment: Inhibition of ARK5.
A short description of series [3]: Inhibition of PKG1B. Set-up: species or system Homo sapiens.
The target of series [4] is Serine/threonine-protein kinase DCLK2 (Homo sapiens, UniProt Q8N568). Briefly: Inhibition of DCAMKL2.
Series [5] deals with Muscle, skeletal receptor tyrosine-protein kinase (Homo sapiens, UniProt O15146). As to the kind of experiment: Inhibition of MUSK.
The nature of series [6]: Inhibition of PHK lambda 2. More on the design: species or system Homo sapiens.
Series [7] in a line: Inhibition of CMET. Set-up: species or system Homo sapiens.
Series [8] in a line: Inhibition of PKA. Set-up: species or system Homo sapiens.
Series [9] in a line: Cell cycle arrest in H1299 cells by accumulation at G2/M phase by FACS assay. The following applies: Homo sapiens, NCI-H1299. In kind it is functional, cell-based. (In general: Flow cytometry measures light scatter and fluorescence of single cells or particles in a stream.)
Series [10] deals with HeLa. As to the kind of experiment: Cytotoxicity against HeLa cells by MTS assay. In kind it is functional, cell-based. The conditions noted are these: Homo sapiens. (Tetrazolium assays rely on reduction of a dye to a coloured formazan, in cell work by metabolically active cells.)
Series [11] deals with Cyclin-dependent kinase 7 (Homo sapiens, UniProt P50613). As to the kind of experiment: Inhibition of CDK7.
The nature of series [12]: Inhibition of JNK2a2. Set-up: species or system Homo sapiens.
For series [13], the system named is NCI-H1299. As to the kind of experiment: Inhibition of doxorubicin-induced cell cycle arrest in H1299 cells at G2/M phase by FACS assay. It counts as functional, cell-based. The conditions noted are these: Homo sapiens. The procedure, abridged: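 H1299 cells treated with 500 nM doxorubicin to induce G2/M arrest, with or without inhibitor at various concentrations, up to 10 μM. Cells stained with propidium iodide and DNA content analysed by FACS. EC50 for abrogation of the Dox-induced G2/M checkpoint.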

For series [14], the target named is SRSF protein kinase 3 (Homo sapiens, UniProt Q9UPE1). As to the kind of experiment: Inhibition of MSSK1.
For series [15], the target named is TAK1/TAB1 (Homo sapiens, UniProt O43318). Briefly: Inhibition of TAK1-TAB1.
In series [16] the target is Ribosomal protein S6 kinase alpha-4 (Homo sapiens, UniProt O75676). Briefly: Inhibition of MSK2.
The target of series [17] is Serine/threonine-protein kinase 31 (Homo sapiens, UniProt Q9BXU1). Briefly: Inhibition of STK31.
Series [18] addresses Calcium/calmodulin-dependent protein kinase type IV (Homo sapiens, UniProt Q16566). Briefly: Inhibition of CAMK4.
The nature of series [19]: Inhibition of AUR2. Set-up: species or system Homo sapiens.
The target in series [20] is Serine/threonine-protein kinase Nek11 (Homo sapiens, UniProt Q8NG66). As to the kind of experiment: Inhibition of NEK11.
In series [21] the target is Serine/threonine-protein kinase WNK2 (Homo sapiens, UniProt Q9Y3S1). As to the kind of experiment: Inhibition of WNK2.
In series [22] the target is Mitogen-activated protein kinase kinase kinase 9 (Homo sapiens, UniProt P80192). As to the kind of experiment: Inhibition of MLK1.
For series [23], the target named is Serine/threonine-protein kinase TBK1 (Homo sapiens, UniProt Q9UHD2). As to the kind of experiment: Inhibition of TBK1.
The target of series [24] is Serine/threonine-protein kinase Sgk1 (Homo sapiens, UniProt O00141). Briefly: Inhibition of SGK.
Series [25] can be described thus: Inhibition of PKG1A. More on the design: species or system Homo sapiens.
The nature of series [26]: Inhibition of JNK1a1. More on the design: species or system Homo sapiens.
Series [27] deals with Cyclin-dependent kinase 9 (Homo sapiens, UniProt P50750). Briefly: Inhibition of CDK9.
Series [28] concerns the target Serine/threonine-protein kinase Nek3 (Homo sapiens, UniProt P51956). As to the kind of experiment: Inhibition of NEK3.
Series [29] is described as follows: Inhibition of AUR1. More on the design: species or system Homo sapiens.
For series [30], the target named is Serine/threonine-protein kinase 33 (Homo sapiens, UniProt Q9BYT3). Briefly: Inhibition of STK33.
Series [31] deals with Cyclin-dependent kinase 6 (Homo sapiens, UniProt Q00534). As to the kind of experiment: Inhibition of CDK6.
Series [32] concerns the target 5'-AMP-activated protein kinase subunit beta-1 (Homo sapiens, UniProt Q9Y478). Briefly: Inhibition of AMPK.
Series [33] deals with T1, Serine/threonine-protein kinase Chk1 (Homo sapiens, UniProt O14757).
T1 sequence (O14757 whole entry): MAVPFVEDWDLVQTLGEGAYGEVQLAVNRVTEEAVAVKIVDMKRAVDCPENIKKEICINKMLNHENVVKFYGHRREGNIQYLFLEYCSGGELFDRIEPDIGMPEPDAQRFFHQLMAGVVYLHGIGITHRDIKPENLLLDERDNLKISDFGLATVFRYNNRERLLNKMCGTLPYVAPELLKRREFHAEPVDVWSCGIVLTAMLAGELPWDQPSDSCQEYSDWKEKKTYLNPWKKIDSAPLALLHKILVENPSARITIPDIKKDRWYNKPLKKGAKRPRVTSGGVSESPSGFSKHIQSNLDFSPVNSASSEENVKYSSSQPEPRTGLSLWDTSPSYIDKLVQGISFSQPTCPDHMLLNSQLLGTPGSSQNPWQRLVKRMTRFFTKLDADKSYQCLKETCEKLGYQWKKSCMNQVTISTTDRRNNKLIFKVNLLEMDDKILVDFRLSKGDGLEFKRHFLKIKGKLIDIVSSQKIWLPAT
Briefly: Inhibition of Chk1.

Each structure is given as a SMILES string. Active and inactive are the calls of the source. The calls are words filed in the database; no cut-off is given here.

Sequence of Ribosomal protein S6 kinase alpha-4 (O75676 whole entry): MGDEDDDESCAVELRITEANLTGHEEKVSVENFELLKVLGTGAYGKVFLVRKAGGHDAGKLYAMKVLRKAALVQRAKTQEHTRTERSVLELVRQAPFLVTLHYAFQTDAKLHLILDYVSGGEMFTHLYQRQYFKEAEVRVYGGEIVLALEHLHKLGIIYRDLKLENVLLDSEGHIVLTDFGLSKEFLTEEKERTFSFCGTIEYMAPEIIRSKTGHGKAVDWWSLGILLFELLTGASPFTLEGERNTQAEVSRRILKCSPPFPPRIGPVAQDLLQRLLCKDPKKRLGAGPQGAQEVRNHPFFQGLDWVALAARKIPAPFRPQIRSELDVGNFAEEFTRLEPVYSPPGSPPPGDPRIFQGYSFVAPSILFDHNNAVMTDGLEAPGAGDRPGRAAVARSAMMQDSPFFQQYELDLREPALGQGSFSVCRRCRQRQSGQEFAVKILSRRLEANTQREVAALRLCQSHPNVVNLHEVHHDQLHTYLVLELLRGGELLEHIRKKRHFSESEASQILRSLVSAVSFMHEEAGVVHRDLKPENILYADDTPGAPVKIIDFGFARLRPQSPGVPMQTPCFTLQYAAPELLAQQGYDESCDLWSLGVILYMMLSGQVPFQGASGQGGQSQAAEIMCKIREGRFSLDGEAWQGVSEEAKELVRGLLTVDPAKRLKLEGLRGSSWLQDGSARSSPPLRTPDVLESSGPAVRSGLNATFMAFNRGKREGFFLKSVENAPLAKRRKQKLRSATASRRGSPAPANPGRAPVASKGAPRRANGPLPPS
Sequence of Serine/threonine-protein kinase 33 (Q9BYT3 whole entry): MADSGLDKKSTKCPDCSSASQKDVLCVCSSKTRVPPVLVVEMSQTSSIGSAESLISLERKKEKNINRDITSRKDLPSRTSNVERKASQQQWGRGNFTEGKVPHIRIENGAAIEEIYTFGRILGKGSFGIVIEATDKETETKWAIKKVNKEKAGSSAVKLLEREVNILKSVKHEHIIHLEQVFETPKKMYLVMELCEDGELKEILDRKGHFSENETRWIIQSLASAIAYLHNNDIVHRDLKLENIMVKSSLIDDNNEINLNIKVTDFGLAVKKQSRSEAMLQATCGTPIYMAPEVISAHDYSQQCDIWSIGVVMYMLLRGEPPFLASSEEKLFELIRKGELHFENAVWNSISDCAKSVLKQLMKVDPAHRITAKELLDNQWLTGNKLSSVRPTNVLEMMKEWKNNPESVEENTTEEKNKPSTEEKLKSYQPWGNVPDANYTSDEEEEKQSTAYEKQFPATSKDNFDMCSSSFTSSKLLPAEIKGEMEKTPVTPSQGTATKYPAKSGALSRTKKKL
Sequence of Cyclin-dependent kinase 7 (P50613 whole entry): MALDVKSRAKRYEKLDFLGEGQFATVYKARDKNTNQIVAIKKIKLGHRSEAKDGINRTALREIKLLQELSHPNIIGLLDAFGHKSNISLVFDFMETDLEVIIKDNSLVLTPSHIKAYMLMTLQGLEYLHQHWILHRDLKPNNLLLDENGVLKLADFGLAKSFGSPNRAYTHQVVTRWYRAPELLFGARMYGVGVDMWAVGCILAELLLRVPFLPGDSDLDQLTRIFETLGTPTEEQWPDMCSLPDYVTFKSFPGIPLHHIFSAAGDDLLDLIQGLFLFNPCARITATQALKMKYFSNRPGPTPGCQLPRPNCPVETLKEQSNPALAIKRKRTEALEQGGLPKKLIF
Sequence of Muscle, skeletal receptor tyrosine-protein kinase (O15146 whole entry): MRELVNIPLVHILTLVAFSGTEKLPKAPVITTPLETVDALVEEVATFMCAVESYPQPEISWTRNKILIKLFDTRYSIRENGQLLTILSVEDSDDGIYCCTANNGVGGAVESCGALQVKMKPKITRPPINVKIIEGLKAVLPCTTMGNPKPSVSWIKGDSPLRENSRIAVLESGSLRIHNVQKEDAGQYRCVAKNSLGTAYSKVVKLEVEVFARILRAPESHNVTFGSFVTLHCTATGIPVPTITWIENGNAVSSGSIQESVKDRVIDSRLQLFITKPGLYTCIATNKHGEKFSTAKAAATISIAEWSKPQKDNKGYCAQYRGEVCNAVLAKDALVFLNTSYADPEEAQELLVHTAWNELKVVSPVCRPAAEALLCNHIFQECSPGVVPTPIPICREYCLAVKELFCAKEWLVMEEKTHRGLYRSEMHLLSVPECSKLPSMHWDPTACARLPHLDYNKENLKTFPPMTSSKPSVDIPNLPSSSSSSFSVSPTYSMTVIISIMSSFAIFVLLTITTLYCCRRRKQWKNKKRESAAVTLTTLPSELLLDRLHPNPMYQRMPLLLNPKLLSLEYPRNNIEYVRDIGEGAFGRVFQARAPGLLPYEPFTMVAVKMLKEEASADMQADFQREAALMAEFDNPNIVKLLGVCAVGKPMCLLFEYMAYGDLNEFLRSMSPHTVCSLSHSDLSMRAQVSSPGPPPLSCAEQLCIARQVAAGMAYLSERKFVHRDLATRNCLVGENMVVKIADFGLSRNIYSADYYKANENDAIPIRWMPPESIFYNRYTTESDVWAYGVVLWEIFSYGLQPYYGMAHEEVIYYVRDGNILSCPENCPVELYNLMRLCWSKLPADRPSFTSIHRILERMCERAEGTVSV
Sequence of Serine/threonine-protein kinase DCLK2 (Q8N568 whole entry): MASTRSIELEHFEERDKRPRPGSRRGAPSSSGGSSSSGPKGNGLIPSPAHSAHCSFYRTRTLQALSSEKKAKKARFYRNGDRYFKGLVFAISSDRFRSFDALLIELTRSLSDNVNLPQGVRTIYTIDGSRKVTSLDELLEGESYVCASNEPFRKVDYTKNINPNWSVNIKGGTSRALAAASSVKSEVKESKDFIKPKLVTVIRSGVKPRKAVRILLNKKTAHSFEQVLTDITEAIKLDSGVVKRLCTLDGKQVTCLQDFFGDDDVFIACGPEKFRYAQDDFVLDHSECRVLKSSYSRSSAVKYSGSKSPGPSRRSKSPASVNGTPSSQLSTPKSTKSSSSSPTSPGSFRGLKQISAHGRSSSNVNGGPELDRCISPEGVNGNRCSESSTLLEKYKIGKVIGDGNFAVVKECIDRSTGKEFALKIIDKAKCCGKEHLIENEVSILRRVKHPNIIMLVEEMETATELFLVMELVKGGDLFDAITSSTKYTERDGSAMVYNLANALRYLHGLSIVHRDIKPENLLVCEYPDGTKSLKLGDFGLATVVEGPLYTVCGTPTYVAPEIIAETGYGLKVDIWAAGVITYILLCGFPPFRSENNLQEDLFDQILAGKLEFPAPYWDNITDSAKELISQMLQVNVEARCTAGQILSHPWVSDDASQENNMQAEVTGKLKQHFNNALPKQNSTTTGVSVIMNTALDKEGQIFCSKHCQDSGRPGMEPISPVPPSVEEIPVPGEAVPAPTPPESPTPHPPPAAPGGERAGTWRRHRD
Sequence of Calcium/calmodulin-dependent protein kinase type IV (Q16566 whole entry): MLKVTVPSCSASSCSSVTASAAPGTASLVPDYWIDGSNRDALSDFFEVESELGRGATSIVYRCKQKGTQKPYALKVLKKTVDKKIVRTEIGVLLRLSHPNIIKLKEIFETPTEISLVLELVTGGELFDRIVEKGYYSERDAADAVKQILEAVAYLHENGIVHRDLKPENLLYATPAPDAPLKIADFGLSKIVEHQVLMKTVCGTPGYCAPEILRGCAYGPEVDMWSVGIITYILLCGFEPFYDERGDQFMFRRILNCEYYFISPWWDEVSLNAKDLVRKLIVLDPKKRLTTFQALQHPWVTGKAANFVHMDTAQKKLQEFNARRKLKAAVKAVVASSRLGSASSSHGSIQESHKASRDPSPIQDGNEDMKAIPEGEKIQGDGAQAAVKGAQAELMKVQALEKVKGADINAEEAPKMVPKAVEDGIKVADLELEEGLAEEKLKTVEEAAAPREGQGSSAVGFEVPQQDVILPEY
Sequence of SRSF protein kinase 3 (Q9UPE1 whole entry): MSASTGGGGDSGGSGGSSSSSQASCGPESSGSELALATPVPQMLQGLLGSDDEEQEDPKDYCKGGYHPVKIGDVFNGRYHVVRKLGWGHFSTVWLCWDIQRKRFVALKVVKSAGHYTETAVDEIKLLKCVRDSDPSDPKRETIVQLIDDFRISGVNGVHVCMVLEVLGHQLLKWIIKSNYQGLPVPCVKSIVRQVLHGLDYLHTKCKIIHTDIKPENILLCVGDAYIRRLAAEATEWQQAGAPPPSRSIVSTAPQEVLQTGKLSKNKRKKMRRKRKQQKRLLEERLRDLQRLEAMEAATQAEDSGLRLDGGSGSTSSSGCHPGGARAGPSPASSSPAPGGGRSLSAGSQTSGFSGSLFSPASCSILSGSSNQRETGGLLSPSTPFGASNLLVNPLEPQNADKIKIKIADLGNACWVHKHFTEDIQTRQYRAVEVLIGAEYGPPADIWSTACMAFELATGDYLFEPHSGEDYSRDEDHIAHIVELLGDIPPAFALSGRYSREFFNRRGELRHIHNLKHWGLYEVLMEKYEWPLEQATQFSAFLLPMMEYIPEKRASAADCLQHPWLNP
Sequence of NUAK family SNF1-like kinase 1 (O60285 whole entry): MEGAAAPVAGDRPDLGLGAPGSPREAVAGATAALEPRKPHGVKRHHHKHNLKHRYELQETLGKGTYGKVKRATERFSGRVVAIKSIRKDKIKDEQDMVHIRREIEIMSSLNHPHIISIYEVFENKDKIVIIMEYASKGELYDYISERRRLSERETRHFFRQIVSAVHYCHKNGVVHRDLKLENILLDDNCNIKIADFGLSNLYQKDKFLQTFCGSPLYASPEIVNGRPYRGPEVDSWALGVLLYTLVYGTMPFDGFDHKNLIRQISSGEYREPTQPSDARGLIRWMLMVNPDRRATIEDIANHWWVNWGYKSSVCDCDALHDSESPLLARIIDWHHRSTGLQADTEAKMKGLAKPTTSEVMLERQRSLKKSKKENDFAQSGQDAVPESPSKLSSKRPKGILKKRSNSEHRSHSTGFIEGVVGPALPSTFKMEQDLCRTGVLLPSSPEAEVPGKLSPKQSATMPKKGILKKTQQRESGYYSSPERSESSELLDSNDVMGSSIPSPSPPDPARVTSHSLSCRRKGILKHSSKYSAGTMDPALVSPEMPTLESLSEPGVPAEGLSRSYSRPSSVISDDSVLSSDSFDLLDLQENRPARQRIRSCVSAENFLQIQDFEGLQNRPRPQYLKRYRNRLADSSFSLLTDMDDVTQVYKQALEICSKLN

By AUC is commonly meant concentration integrated over time. Higher therefore signals more exposure. `N#Cc1ncc2nc1OCCCCCOc1ccc(Cl)cc1NC(=O)N2` returned an AUC in [1] of 1.5 µM·h.

The term Ki denotes a dissociation constant, usually derived from enzyme kinetics or from competition with a known ligand. The EC50 is the concentration at which the effect is half-maximal. Read a low EC50 as an effect from little substance. Turning to `N#Cc1ncc2nc1OCCCCOc1cc(NCc3cncs3)c(Cl)cc1NC(=O)N2`, the Ki in series [2] is more than 1500 nM; in [3] it was more than 1680 nM; in series [4] it was more than 9570 nM; in [5], more than 1650 nM; in series [6] it was more than 4900 nM; in series [7] it was more than 2860 nM. The Ki in series [8] is more than 7500 nM; in [11], more than 1520 nM; in [12] it was more than 4120 nM; in series [14], more than 1740 nM; in series [15], more than 1610 nM; in series [16], 949 nM. For the same molecule, the Ki is more than 1440 nM in [17]; more than 8570 nM in series [18]; 1910 nM in series [19]; more than 1550 nM in series [20]; more than 1520 nM in series [21]; more than 1670 nM in series [22]. The Ki in series [23] was more than 1520 nM; in [24] it was 8180 nM; in series [25], more than 1780 nM; in series [26], more than 3060 nM; in series [27], more than 1640 nM; in series [28], more than 1670 nM. For the same molecule, the Ki in series [29] was 2020 nM; in series [30] it was more than 1640 nM; in [31], more than 1550 nM; in series [32], 1540 nM. The outcome in series [9] and in series [13] was inactive. In series [10], this molecule came in with an EC50 of 59300 nM.

As to `N#Cc1ncc2nc1OCCCCOc1ccc(Cl)cc1NC(=O)N2`, the results for the EC50 in series [9], in series [10] and in series [13] were more than 10000 nM, 57600 nM and 1300 nM, respectively. In [1], the AUC turned out to be 3.8 µM·h.

By IC50 is commonly meant the midpoint of a concentration-inhibition curve. A high value points to lower potency. On to `N#Cc1ncc2nc1OC/C=C\COc1cc(N3CCOC3=O)c(Cl)cc1NC(=O)N2`, for which the outcome in series [9] and in [13] was inactive. The molecule further registered an EC50 in [10] of more than 59300 nM. This molecule registered an IC50 in [33] of 10 nM.

As to `CN(C)c1cc2c(cc1Cl)NC(=O)Nc1cnc(C#N)c(n1)OC/C=C\CO2`, the EC50 in [9] was more than 10000 nM; in series [10] it was 18700 nM; in series [13], 1700 nM. Further, inhibition in series [33] was half-maximal at 2 nM (IC50).
